Test results from ChEMBL document CHEMBL1134514, “Synthesis of novel gamma-aminobutyric acid (GABA) uptake inhibitors. 5.(1) Preparation and structure-activity studies of tricyclic analogues of known GABA uptake inhibitors” (J Med Chem, 2001).

Experiments:
GABA transporter = GABA transporter (Rattus norvegicus, UniProt P31647+P23978+P31646+P48056); assay: In vitro inhibition of [3H]GABA uptake in rat synaptosomes was determined; type: functional, subcellular, Brain
In short: (§1)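 Rat forebrain homogenized in ice-cold 0.32 M sucrose, spun 10 min at 600 g, 4 °C; pellet resuspended in pH 7.4 phosphate/NaCl/glucose buffer. Synaptosomes (0.1 mg protein) preincubated with test substance 8 min at 30 °C, then [3H]-GABA (0.9 nM final) plus unlabeled GABA (0.9 nM final) for 8 min. Filtration on glass fiber, ice-cold saline washes, scintillation counting. IC50 as mean of two determinations.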

[1] = target: T1, GABA transporter (Mus musculus) (UniProt P31650+P31651+P31649+P31648); assay: Ratio for ED50 values for inhibition of rotarod to inhibition of DMCM-induced convulsions in mice; type: functional
In short: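 Protective index is the rotarod ED50 divided by the ED50 for inhibiting DMCM (15 mg/kg ip) clonic seizures. Both were measured in mice after ip dosing.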

[2] = target: T1, GABA transporter (Mus musculus); assay: In vivo anticonvulsant effect measured as rotarod in mice after ip administration; type: functional, organism-based
In short: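 Mice pretrained 2 min on rotarod (6 rpm, 3 cm rod), then dosed ip. On testing, a mouse that fell was placed back on the rod. Testing ended at 10 failures or after 2 min. ED50 in mg/kg.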

[3] = target: T1, GABA transporter (Mus musculus); assay: In vivo anticonvulsant effect measured as inhibition of DMCM -induced seizures in mice after ip administration.; type: functional, organism-based
In short: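 Female NMRI mice given test drug ip 30 min before DMCM 15 mg/kg ip. Observed for 30 min for clonic seizures and death, N = 5-10 per dose. ED50 in mg/kg.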

Rattus norvegicus [4] = organism: Rattus norvegicus; assay: In vitro inhibition of [3H]GABA uptake determined; type: functional; in short: as §1
Rattus norvegicus [5] = organism: Rattus norvegicus; assay: In vitro inhibition of [3H]GABA uptake in rat synaptosomes was determined; No activity; type: functional, Brain

SMILES | IC50 (GABA transporter) | Protective index [1] | ED50 [2] | ED50 [3] | IC50 (Rattus norvegicus [4]) | IC50 (Rattus norvegicus [5])
Cl.O=C(O)[C@@H]1CCCN(CCOCCN2c3ccccc3CCc3ccc(F)cc32)C1 | 265 nM | – | – | – | – | –
Cl.O=C(O)[C@@H]1CCCN(CCOCCN2c3cc(Cl)ccc3CCc3ccc(Cl)cc32)C1 | 68 nM | > 2.2 | > 100 mg/kg | 45 mg/kg | – | –
Cl.O=C(O)[C@@H]1CCCN(CCOCCN2c3ccc(F)cc3CCc3cc(F)ccc32)C1 | 248 nM | – | – | – | – | –
Cl.O=C(O)C1CCCN(CCOC(c2ccccc2)c2ccccc2)C1 (stereo not drawn) | 1370 nM | – | – | – | – | –
O=C(O)[C@@H]1CCCN(CCOC=C2c3ccccc3CCc3ccccc32)C1 | – | – | – | – | 2180 nM | –
Cl.O=C(O)C1=CCCN(CCOCCN2c3ccccc3CCc3ccccc32)C1 | 644 nM | 2.9 | 21 mg/kg | 7.3 mg/kg | – | –
Cl.O=C(O)[C@@H]1CCCN(CCOCCC(c2ccccc2)c2ccccc2)C1 | 55 nM | 5.3 | – | – | – | –
Cl.O=C(O)[C@H]1CCCN(CCOCC=C2c3ccccc3CCc3ccccc32)C1 | 770 nM | > 3.3 | > 100 mg/kg | 30 mg/kg | – | –
Cl.O=C(O)[C@H]1CCCN(CCOCCC2c3ccccc3CCc3ccccc32)C1 | 561 nM | > 2.6 | > 60 mg/kg | 23 mg/kg | – | –
O=C(O)[C@@H]1CCCN(CCOCCN2c3ccc(Br)cc3CCc3cc(Br)ccc32)C1 | – | – | – | – | 1030 nM | –
Cl.O=C(O)[C@@H]1CCCN(CCOCCN2c3ccccc3CCCc3ccccc32)C1 | 851 nM | > 1.5 | – | 60 mg/kg | – | –
O=C(O)[C@@H]1CCCN(CCOC=C(c2ccccc2)c2ccccc2)C1 | – | – | – | – | 87 nM | –
Cl.O=C(O)[C@@H]1CCCN(CCOCCCN2c3ccccc3CCc3ccccc32)C1 | 696 nM | > 1.2 | > 60 mg/kg | 50 mg/kg | – | –
Cl.O=C(O)C1=CCCN(CCOCCC2c3ccccc3CCc3ccccc32)C1 | 1202 nM | – | – | – | – | –
Cl.O=C(O)[C@@H]1CCCN(CCON=C(c2ccccc2)c2ccccc2)C1 | 82 nM | – | – | – | – | –
Cl.O=C(O)[C@@H]1CCCN(CCOCCn2c3ccccc3c3ccccc32)C1 | > 40000 nM | – | – | – | – | –

SMILES | IC50 (GABA transporter) | Protective index [1] | ED50 [2] | ED50 [3] | IC50 (Rattus norvegicus [4]) | IC50 (Rattus norvegicus [5])
O=C(O)[C@@H]1CCCN(CCC=C2c3ccccc3-c3ccccc32)C1 | 2018 nM | – | – | – | – | –
O=C(O)C1CCCN(CCOC2c3ccccc3-c3ccccc32)C1 (stereo not drawn) | – | – | – | – | – | Not Active
Cl.O=C(O)[C@@H]1CCCN(CCOCCN2c3ccccc3CCc3ccc(Cl)cc32)C1 | 74 nM | > 2 | > 30 mg/kg | 15 mg/kg | – | –
Cl.O=C(O)CC1CCN(CCOCCN2c3ccccc3CCc3ccccc32)C1 (stereo not drawn) | 51 nM | 3.2 | 100 mg/kg | 31 mg/kg | – | –
Cl.O=C(O)[C@@H]1CCCN(CCCOCC=C2c3ccccc3CCc3ccccc32)C1 | 460 nM | > 2.5 | > 150 mg/kg | 60 mg/kg | – | –
Cl.O=C(O)[C@@H]1CCCN(CCOCCN2c3ccccc3Oc3ccccc32)C1 | 14600 nM | – | – | – | – | –
Cl.O=C(O)[C@@H]1CCCN(CCOCCN2c3ccccc3CCc3ccccc32)C1 | 184 nM | 5.7 | 85 mg/kg | 15 mg/kg | – | –
Cl.O=C(O)[C@@H]1CCCN(CCOCCN(c2ccccc2)c2ccccc2)C1 | 90 nM | 1.6 | – | – | – | –
O=C(O)C1CCCN(CCOC2c3ccccc3C=Cc3ccccc32)C1 (stereo not drawn) | 2500 nM | – | – | – | – | –
Cl.O=C(O)[C@H]1CCCN(CCOC/C=C2\c3ccccc3CCc3ccc(Cl)cc32)C1 | 2495 nM | > 1.2 | > 60 mg/kg | 50 mg/kg | – | –
Cl.O=C(O)[C@@H]1CCCN(CCOCCN2c3ccccc3Sc3ccccc32)C1 | 308 nM | 1.8 | 54 mg/kg | 30 mg/kg | – | –
Cl.O=C(O)[C@@H]1CCCN(CCON=C2c3ccccc3CCc3ccccc32)C1 | 1161 nM | > 3.3 | > 100 mg/kg | 30 mg/kg | – | –
Cl.O=C(O)[C@@H]1CCCN(CCOCCN2c3ccccc3C=Cc3ccccc32)C1 | 647 nM | > 1 | > 30 mg/kg | 30 mg/kg | – | –
Cl.O=C(O)[C@@H]1CCCN(CCOCCN2c3ccccc3Sc3ccc(C(F)(F)F)cc32)C1 | 105 nM | > 1.6 | > 60 mg/kg | 38 mg/kg | – | –
Cl.O=C(O)[C@@H]1CCCN(CCON=C2c3cc(Cl)ccc3CCc3ccc(Cl)cc32)C1 | 5509 nM | 1.1 | 40 mg/kg | 35 mg/kg | – | –
O=C(O)C1CCCN(CCC=C2c3ccccc3CCc3ccccc32)C1 (stereo not drawn) | 13600 nM | – | > 60 mg/kg | > 60 mg/kg | – | –
